Assays:
[1] = test system: cell culture; conditions: ref [14] Iwasaki et al., 2014; cited from earlier work
[2] = test system: mice; test: Open field locomotor behavior; type: in vivo, male C57Bl/6J mice; conditions: ICV 20 μg, 10-minute open field, vs vehicle, unpaired t-test P>0.05
Outline: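 Male C57Bl/6J mice, 8–10 weeks old, fitted under isoflurane with a right lateral ventricle ICV cannula and allowed one week of recovery. After 1 h habituation in a dim room with 60 dB white noise, mice received 20 µg test compound in 0.5 µL 50% DMSO/50% aCSF over 2 min, or vehicle alone. Open field test began 5 min later; total distance travelled was scored blind. Cannula placement was checked at necropsy.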

[3] = test system: MDA-MB-231 triple-negative breast cancer (TNBC) cells; test: MTT cytotoxicity assay, MDA-MB-231; type: cell-based, human; conditions: 72 h, 5% FBS
Outline: (§1)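 Cells plated at 5×10^3/well and attached overnight. Growth media were DMEM:F-12 (1:1) with 10% FBS for MDA-MB-231 and RPMI 1640 with 10% FBS for MCF-7. Test compound or DMSO vehicle applied for 72 h with 5% FBS. MTT added at 0.5 mg/mL final for 3 h at 37°C, 5% CO2, and formazan dissolved in DMSO. A570 read in three wells per condition and normalized to DMSO + 5% FBS. Mean ± SE of three experiments; one-way ANOVA with Bonferroni.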

[4] = target: T1, Sigma 2 receptor (Transmembrane Protein 97 (TMEM97)) (Rattus norvegicus, UniProt Q5U3Y7); test: PDSP radioligand competition-binding assay, sigma 2; conditions: 10 μM (primary criterion)
T1 sequence (Q5U3Y7 1-176): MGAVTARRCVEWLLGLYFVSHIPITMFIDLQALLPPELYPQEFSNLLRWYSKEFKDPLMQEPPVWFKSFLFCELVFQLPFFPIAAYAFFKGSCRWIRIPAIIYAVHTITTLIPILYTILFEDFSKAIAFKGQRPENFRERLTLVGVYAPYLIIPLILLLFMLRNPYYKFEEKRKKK

[5] = test system: MCF-7 estrogen receptor positive breast cancer cells; test: MTT cytotoxicity assay, MCF-7; type: cell-based, human; conditions: 72 h, 5% FBS
Outline: as §1

[6] = printed "15 M", mean of three experiments

## maedamide
[1]
  antitumor cytotoxicity: only linear depsipeptide that exhibits antitumor cytotoxicity in cell culture

## veraguamide C
[2]
  effect on locomotor behavior: no effect of veraguamide C on total distance traveled compared to vehicle
[3]
  effect on viability / toxicity in TNBC cells (words): selectively reduce viability
[3]; listed as veraguamide C
  effect on viability / toxicity in TNBC cells (words): similar, albeit minor, levels of toxicity
[3]; [6]
  cytotoxicity, TNBC cells (MDA-MB-231): 53%
[4]
  Primary: Percent Inhibition of Binding: 65%
[5]; listed as veraguamide C
  effect on viability / toxicity in MCF-7 (ER positive) cells: mild toxicity
[5]; [6]
  cytotoxicity, MCF7 cells: 65%
